Measured values from ChEMBL document CHEMBL3351863, “Optimization of 2-phenyl-pyrimidine-4-carboxamides towards potent, orally bioavailable and selective P2Y(12) antagonists for inhibition of platelet aggregation” (Bioorg Med Chem Lett, 2014).
Activity calls are given as the source filed them. No cut-off for these calls is given here.

What was measured:
[1] = target: T1, P2X purinoceptor 7 (Homo sapiens) (UniProt Q99572); test: Antagonist activity against P2X7 (unknown origin)
T1 sequence (whole entry): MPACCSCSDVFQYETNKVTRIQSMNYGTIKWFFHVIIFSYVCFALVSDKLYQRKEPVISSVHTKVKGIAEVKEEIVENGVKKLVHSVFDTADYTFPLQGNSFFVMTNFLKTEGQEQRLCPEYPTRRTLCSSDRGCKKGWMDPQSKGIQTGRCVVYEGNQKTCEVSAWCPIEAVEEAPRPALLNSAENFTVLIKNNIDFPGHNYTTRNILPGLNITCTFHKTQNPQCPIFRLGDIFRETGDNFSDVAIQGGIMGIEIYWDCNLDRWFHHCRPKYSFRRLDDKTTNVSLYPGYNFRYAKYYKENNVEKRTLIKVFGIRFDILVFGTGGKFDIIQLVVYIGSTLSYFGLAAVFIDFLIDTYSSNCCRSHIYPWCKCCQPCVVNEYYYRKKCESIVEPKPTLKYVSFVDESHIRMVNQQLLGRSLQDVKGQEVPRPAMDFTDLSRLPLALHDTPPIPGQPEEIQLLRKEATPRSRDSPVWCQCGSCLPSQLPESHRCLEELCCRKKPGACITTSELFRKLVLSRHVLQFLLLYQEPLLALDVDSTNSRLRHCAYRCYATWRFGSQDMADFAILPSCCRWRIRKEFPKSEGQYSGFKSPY

[2] = target: T2, P2Y purinoceptor 13 (Homo sapiens) (UniProt Q9BPV8); test: Antagonist activity against P2Y13 (unknown origin) assessed as inhibition of agonist binding up to 10 uM
T2 sequence (whole entry): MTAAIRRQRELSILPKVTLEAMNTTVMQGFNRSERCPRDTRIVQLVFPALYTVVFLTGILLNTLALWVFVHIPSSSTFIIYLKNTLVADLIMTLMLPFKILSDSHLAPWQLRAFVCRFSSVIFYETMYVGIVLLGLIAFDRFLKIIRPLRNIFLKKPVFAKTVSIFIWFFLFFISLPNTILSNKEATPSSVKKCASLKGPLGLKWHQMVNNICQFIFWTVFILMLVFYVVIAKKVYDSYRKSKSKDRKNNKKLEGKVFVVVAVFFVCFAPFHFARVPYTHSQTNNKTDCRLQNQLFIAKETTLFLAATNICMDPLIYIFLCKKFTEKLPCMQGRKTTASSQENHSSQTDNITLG

[3] = target: P2Y purinoceptor 4 (Homo sapiens) (UniProt P51582); test: Antagonist activity against P2Y4 (unknown origin) assessed as inhibition of agonist binding up to 10 uM
[4] = target: P2Y purinoceptor 6 (Homo sapiens) (UniProt Q15077); test: Antagonist activity against P2Y6 (unknown origin) assessed as inhibition of agonist binding up to 10 uM
[5] = target: P2Y purinoceptor 1 (Homo sapiens) (UniProt P47900); test: Antagonist activity against P2Y1 (unknown origin) assessed as inhibition of agonist binding up to 10 uM
[6] = target: T3, P2X purinoceptor 4 (Homo sapiens) (UniProt Q99571); test: Antagonist activity against P2X4 (unknown origin)
T3 sequence (whole entry): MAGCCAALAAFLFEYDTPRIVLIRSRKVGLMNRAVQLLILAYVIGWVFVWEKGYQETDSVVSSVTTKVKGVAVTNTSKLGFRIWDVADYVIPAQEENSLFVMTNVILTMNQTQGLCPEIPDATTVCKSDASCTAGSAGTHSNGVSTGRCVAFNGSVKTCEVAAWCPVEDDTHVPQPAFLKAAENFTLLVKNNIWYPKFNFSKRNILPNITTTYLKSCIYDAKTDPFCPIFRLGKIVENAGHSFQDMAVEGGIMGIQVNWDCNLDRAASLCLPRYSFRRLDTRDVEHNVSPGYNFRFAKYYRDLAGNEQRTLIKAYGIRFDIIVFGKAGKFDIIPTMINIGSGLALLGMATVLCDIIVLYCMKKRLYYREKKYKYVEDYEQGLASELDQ

[7] = target: T4, P2X purinoceptor 2 (Homo sapiens) (UniProt Q9UBL9); test: Antagonist activity against P2X2 (unknown origin)
T4 sequence (whole entry): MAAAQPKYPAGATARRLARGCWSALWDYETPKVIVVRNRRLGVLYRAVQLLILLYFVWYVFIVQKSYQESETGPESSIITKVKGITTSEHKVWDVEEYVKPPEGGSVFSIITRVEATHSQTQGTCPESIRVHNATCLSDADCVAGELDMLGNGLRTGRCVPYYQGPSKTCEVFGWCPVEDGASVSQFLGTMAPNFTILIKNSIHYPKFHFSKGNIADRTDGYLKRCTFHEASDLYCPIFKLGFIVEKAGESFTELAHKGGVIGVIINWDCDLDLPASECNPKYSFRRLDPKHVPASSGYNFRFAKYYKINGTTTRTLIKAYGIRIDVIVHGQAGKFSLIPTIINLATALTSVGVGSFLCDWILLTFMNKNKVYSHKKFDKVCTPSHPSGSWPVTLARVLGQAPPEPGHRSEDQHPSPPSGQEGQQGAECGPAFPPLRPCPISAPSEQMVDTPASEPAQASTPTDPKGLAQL

[8] = target: T5, P2Y purinoceptor 11 (Homo sapiens) (UniProt Q96G91); test: Antagonist activity against P2Y11 (unknown origin) assessed as inhibition of agonist binding up to 10 uM
T5 sequence (whole entry): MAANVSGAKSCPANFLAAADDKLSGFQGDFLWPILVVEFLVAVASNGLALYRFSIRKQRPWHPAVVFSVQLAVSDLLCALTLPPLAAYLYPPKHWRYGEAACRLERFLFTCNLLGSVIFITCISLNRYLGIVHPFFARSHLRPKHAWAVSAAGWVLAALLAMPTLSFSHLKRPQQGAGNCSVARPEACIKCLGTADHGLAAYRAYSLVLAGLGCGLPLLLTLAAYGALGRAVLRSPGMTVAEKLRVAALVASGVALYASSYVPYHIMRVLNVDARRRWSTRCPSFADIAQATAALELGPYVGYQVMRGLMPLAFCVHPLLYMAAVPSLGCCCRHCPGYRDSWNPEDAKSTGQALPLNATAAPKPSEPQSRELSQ

[9] = target: T6, P2X purinoceptor 3 (Homo sapiens) (UniProt P56373); test: Antagonist activity against P2X3 (unknown origin)
T6 sequence (whole entry): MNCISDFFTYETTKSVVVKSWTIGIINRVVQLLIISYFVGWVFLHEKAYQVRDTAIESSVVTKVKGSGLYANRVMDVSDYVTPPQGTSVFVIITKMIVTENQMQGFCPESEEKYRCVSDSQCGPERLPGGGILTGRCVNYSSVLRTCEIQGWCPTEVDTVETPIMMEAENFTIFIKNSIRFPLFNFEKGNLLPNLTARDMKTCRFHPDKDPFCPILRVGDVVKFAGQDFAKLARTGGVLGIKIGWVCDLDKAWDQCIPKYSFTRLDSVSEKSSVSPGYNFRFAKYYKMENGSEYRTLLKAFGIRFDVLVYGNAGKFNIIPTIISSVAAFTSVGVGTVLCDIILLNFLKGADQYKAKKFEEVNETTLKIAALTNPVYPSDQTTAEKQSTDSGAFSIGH

[10] = target: T7, P2X purinoceptor 1 (Homo sapiens) (UniProt P51575); test: Antagonist activity against P2X1 (unknown origin)
T7 sequence (whole entry): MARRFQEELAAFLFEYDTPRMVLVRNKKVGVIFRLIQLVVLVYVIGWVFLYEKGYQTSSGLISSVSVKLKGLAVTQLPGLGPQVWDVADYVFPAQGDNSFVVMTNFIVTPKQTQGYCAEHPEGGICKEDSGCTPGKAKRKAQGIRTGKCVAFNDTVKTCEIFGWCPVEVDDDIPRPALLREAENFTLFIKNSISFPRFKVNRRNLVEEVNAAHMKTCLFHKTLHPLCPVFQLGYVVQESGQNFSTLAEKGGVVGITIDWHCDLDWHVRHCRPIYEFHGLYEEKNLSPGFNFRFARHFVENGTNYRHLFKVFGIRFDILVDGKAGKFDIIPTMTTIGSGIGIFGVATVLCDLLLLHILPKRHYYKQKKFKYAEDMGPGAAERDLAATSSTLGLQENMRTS

[11] = target: P2Y purinoceptor 2 (Homo sapiens) (UniProt P41231); test: Antagonist activity against P2Y2 (unknown origin) assessed as inhibition of agonist binding up to 10 uM
[12] = target: Voltage-gated inwardly rectifying potassium channel KCNH2 (Homo sapiens, UniProt Q12809); test: Inhibition of human ERG expressed in HEK cells by patch-clamp assay; type: cell-based; settings: hek293
[13] = target: T8, Cytochrome P450 3A4 (Homo sapiens, UniProt P08684); test: Inhibition of CYP3A4 in human liver microsomes assessed as reduction in testosterone 6beta-hydroxylation; type: ADME
[14] = Solubility in basic pH; type: physicochemical
[15] = system: Liver microsome; test: Metabolic stability assay in rat liver microsomes assessed as parent drug disappearance at 1 uM after 20 mins by HPLC and mass spectrometry method; type: ADME
[16] = system: Platelet; test: Inhibition of ADP-induced platelet aggregation in human platelet rich plasma by in-vitro light transmission aggregometry assay; type: functional; settings: Homo sapiens, Platelet, Plasma
Method in brief: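 Human platelet-rich plasma incubated with compound, aggregation induced by 3 µM ADP and read by light transmission aggregometry; IC₅₀ derived from concentration–response curve.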

[17] = target: Cytochrome P450 2D6 (Homo sapiens, UniProt P10635); test: Inhibition of CYP2D6 in human liver microsomes assessed as reduction in dextromethorphan-O demethylation; type: ADME
[18] = target: T8, Cytochrome P450 3A4; test: Inhibition of CYP3A4 in human liver microsomes assessed as reduction in midazolam 1'-hydroxylation; type: ADME
[19] = system: Liver microsome; test: Metabolic stability assay in human liver microsomes assessed as parent drug disappearance at 1 uM after 20 mins by HPLC and mass spectrometry method; type: ADME
[20] = Potency shift, ratio of IC50 for inhibition of ADP-induced platelet aggregation in human platelet rich plasma to IC50 for displacement of [3H]-2-methyl-thio-adenosine 5'-diphosphate from human recombinant P2Y12 expressed in CHO cell membranes
[21] = Solubility in neutral pH; type: physicochemical
[22] = system: Rattus norvegicus; test: AUC in Wistar rat at 10 mg/kg, po; type: ADME, organism-based, Plasma; design: dose 10 mg/kg, route oral; settings: in vivo
Method in brief: (§1)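 Rats dosed by iv infusion at 1 mg/kg (n = 2) or orally at 10 mg/kg (n = 3); plasma levels measured, limit of quantification ca. 1 ng/mL.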

[23] = system: Rattus norvegicus; test: (§2) Cmax in Wistar rat at 10 mg/kg, po; type: ADME, organism-based; design: dose 10 mg/kg, route oral; settings: in vivo, BLD = below limit of detection; method in brief: as §1
[24] = system: Platelet; test: Inhibition of ADP-induced platelet aggregation in human platelet rich plasma assessed as remaining activity at 500 nM by in-vitro light transmission aggregometry assay; type: functional
Method in brief: (§3)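 Light transmission aggregometry in human platelet-rich plasma; compound incubated, aggregation triggered with 3 µM ADP; remaining activity (RA) recorded at a single compound level (1000, 500 or 100 nM).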

[25] = target: Cytochrome P450 2C9 (Homo sapiens, UniProt P11712); test: Inhibition of CYP2C9 in human liver microsomes assessed as reduction in diclofenac 4'-hydroxylation; type: ADME
[26] = system: Platelet; test: Inhibition of ADP-induced platelet aggregation in human platelet rich plasma assessed as remaining activity at 100 nM by in-vitro light transmission aggregometry assay; type: functional; method in brief: as §3
[27] = Protein binding in human plasma; type: ADME, cell-free; settings: read-out: PPB (converted)
[28] = Volume of distribution at steady state in Wistar rat at 1 mg/kg, iv or 10 mg/kg, po; type: ADME, organism-based; settings: in vivo, read-out: Vdss; method in brief: as §1
[29] = Half life in Wistar rat at 1 mg/kg, iv or 10 mg/kg, po; type: ADME, organism-based; settings: in vivo; method in brief: as §1
[30] = target: P2Y purinoceptor 12 (Homo sapiens, UniProt Q9H244); test: Displacement of [3H]-2-methyl-thio-adenosine 5'-diphosphate from human recombinant P2Y12 expressed in CHO cell membranes by scintillation counting method
Method in brief: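 CHO cells expressing recombinant P2Y₁₂ receptors, incubated with tritium-labeled 2-methyl-thio-adenosine 5'-diphosphate plus test compound; IC₅₀ from displacement curves, each point in triplicate; reference compound run with every compound set, and set re-analyzed if its IC₅₀ fell outside pre-set 95% confidence interval.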

[31] = as §2; type: ADME, organism-based; design: dose 10 mg/kg, route oral; settings: Wistar, in vivo; method in brief: as §1
[32] = system: Rattus norvegicus; test: Oral bioavailability in Wistar rat at 10 mg/kg; type: ADME, organism-based; settings: in vivo; method in brief: as §1

T8 sequence (P08684 whole entry): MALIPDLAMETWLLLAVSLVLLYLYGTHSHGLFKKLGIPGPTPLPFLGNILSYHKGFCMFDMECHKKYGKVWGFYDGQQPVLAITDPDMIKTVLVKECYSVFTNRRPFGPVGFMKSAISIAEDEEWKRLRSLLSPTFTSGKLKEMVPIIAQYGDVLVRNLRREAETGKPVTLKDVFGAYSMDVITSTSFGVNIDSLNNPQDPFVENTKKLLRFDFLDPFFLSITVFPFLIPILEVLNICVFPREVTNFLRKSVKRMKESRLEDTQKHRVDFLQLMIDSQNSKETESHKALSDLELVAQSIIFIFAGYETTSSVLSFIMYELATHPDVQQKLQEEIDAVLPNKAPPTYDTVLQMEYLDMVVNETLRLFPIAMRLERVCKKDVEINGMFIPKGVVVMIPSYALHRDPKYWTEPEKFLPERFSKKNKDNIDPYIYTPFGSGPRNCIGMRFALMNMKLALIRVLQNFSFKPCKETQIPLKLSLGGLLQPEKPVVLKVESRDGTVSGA
Sequence of Cytochrome P450 2D6 (P10635 whole entry): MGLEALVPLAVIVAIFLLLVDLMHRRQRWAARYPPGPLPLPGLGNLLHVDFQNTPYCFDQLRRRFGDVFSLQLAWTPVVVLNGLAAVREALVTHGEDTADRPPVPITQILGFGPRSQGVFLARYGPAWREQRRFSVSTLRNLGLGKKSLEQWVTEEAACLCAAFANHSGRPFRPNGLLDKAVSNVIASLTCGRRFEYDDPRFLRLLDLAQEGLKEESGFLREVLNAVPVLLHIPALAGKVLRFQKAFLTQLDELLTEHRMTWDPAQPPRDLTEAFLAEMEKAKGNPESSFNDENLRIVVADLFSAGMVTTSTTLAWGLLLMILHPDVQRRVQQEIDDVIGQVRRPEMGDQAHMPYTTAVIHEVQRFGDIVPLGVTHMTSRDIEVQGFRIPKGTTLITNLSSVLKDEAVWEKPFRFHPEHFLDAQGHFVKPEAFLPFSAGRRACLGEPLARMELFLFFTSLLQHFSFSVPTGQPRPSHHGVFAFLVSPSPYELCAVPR
Sequence of Cytochrome P450 2C9 (P11712 whole entry): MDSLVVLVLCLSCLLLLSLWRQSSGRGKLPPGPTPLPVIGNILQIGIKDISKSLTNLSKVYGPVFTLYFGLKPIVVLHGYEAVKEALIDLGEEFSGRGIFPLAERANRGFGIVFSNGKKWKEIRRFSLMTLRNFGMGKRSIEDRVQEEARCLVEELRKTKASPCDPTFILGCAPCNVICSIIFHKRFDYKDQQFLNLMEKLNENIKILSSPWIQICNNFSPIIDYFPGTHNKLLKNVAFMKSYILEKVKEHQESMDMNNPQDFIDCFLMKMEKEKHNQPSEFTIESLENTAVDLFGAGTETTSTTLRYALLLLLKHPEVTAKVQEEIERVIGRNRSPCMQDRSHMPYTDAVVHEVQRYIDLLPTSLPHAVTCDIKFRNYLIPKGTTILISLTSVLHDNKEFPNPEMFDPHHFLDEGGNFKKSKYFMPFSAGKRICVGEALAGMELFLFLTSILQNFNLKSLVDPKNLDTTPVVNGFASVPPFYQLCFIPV
Sequence of Voltage-gated inwardly rectifying potassium channel KCNH2 (Q12809 whole entry): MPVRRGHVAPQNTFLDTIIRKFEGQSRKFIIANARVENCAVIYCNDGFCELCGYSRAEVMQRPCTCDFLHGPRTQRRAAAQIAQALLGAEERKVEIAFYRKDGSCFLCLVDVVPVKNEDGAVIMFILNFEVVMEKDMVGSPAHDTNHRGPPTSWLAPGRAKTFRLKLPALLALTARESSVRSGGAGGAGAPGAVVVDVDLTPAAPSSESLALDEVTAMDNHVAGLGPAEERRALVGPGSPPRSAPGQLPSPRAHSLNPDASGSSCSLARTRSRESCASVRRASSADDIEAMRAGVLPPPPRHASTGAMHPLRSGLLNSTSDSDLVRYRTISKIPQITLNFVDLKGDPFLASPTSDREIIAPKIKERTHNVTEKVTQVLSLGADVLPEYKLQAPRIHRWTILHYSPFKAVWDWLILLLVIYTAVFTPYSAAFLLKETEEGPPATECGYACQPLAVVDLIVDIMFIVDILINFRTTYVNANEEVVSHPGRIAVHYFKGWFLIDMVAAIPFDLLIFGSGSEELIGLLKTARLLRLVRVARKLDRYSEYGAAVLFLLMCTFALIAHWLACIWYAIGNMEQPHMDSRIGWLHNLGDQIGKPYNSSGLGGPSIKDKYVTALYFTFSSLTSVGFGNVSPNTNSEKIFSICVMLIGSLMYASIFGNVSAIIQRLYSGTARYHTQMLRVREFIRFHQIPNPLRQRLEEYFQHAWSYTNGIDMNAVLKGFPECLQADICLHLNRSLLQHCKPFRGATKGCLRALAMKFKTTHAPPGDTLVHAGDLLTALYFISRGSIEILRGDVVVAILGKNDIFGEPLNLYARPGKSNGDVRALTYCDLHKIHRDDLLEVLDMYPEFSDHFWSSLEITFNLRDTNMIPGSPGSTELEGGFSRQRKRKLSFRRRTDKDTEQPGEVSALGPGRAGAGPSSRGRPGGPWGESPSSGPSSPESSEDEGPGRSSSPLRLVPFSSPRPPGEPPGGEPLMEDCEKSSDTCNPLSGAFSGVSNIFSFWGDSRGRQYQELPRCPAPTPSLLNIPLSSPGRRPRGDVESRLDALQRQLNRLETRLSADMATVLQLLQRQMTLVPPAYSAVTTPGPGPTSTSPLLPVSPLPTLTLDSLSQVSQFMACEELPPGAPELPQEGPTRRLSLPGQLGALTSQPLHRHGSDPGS
Sequence of P2Y purinoceptor 4 (Homo sapiens) (P51582 whole entry): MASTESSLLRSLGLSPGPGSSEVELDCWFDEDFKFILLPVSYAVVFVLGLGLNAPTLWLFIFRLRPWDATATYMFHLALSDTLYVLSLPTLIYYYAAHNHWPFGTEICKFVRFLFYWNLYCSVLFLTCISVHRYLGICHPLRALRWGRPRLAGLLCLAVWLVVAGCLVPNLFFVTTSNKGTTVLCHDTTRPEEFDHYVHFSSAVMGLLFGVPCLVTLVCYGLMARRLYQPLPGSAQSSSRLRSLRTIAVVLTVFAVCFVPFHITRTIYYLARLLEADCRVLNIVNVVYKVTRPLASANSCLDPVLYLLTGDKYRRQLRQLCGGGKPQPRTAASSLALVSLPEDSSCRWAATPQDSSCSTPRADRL
Sequence of P2Y purinoceptor 6 (Homo sapiens) (Q15077 whole entry): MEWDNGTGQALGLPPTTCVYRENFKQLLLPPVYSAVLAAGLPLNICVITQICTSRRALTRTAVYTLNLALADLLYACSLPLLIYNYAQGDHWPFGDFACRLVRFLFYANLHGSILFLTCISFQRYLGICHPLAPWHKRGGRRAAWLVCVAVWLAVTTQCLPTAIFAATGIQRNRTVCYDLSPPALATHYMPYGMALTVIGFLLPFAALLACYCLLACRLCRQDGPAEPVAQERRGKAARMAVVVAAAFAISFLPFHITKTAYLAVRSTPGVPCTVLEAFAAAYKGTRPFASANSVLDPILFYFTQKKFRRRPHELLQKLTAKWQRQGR
Sequence of P2Y purinoceptor 1 (Homo sapiens) (P47900 whole entry): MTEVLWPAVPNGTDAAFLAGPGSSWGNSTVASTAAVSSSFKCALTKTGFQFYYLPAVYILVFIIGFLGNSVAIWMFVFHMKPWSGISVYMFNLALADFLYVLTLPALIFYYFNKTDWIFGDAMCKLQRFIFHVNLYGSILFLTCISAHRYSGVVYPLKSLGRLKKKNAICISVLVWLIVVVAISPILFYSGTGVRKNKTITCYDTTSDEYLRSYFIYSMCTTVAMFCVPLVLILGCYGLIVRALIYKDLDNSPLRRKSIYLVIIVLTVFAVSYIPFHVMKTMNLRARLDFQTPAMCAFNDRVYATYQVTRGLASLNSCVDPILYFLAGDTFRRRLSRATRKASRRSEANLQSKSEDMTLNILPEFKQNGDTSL
Sequence of P2Y purinoceptor 12 (Q9H244 whole entry): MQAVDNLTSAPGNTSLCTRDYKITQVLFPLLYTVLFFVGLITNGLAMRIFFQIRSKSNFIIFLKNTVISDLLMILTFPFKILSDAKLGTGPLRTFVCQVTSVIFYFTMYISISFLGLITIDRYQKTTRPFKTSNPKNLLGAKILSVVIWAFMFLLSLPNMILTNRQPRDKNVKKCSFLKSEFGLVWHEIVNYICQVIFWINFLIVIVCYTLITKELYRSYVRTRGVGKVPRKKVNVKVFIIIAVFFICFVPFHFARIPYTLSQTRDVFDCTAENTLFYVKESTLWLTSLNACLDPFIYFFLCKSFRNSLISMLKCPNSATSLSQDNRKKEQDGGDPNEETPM
Sequence of P2Y purinoceptor 2 (Homo sapiens) (P41231 whole entry): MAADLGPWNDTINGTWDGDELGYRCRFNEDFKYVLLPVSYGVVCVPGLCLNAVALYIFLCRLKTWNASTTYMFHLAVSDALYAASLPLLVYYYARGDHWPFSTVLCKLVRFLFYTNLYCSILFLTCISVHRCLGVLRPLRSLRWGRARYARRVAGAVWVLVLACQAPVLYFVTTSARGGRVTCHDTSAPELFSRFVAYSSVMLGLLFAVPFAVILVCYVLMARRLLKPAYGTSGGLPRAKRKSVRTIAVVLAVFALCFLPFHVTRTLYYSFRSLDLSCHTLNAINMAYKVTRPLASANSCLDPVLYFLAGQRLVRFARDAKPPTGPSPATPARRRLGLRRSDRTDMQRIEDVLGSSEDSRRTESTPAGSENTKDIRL

SMILES | inhibition (INH) [12] | inhibition (INH) [13] | solubility [14] | Stability [15] | IC50 [16] [nM] | inhibition (INH) [17] | inhibition (INH) [18] | Stability [19] | Ratio IC50 [20] | solubility [21] | Activity [24] [%] | inhibition (INH) [25] | Activity [26] [%] | other results
CCCCOC(=O)N1CCN(C(=O)[C@H](CCC(=O)O)NC(=O)c2cc([C@H]3C[C@@H]3COC)nc(-c3ccccc3)n2)CC1 |  |  |  |  |  |  |  |  |  |  |  |  |  | inhibition [1]: inactive; inhibition [2]: inactive; inhibition [3]: inactive; inhibition [4]: inactive; inhibition [5]: inactive; inhibition [6]: inactive; inhibition [7]: inactive; inhibition [8]: inactive; inhibition [9]: inactive; inhibition [10]: inactive; inhibition [11]: inactive
CCOC(=O)N1CCN(C(=O)[C@H](CCC(=O)O)NC(=O)c2cc(-c3ccc[n+]([O-])c3)nc(-c3ccccc3)n2)CC1 | Not Active | Not Active | soluble | Stable | 126 | Not Active | Not Active | Stable | 0.98 | soluble | <30 | Not Active | <70 | AUC ([22]; BLD = below limit of detection): BLD; Cmax [23]: BLD
CCOC(=O)N1CCN(C(=O)[C@H](CCC(=O)O)NC(=O)c2cc(NCCO)nc(-c3ccccc3)n2)CC1 | Not Active | Not Active | soluble | Stable | 114 | Not Active | Not Active | Stable | 0.67 | soluble | <30 | Not Active | <70 | fraction unbound [27]: 0.135; Vd [28]: 1 L/kg; half-life [29]: 12 min; IC50 [30]: 169 nM; AUC [22]: 8.44 nM·h; Cmax [31]: 17.5 nM; F [32]: 3%
